Activity calls are given as the source filed them. The calls are words filed in the database; no cut-off is given here.
Key:
Mus musculus [1] = species: Mus musculus; test: Analgesic activity assayed with the mouse hotplate method; assay type: functional
Method in brief: (§1)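 Mouse hot-plate test. Compounds were given subcutaneously as water-soluble HCl salts. The ED50 is expressed in mmol/kg, and potency is given as log(1/C), where C is the ED50 in mmol/kg.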

Mus musculus [2] = species: Mus musculus; test: Relative Analgesic activity of compound to the N-substituted normeperidine assayed by the mouse hotplate method; assay type: functional
Mus musculus [3] = species: Mus musculus; test: Analgesic activity of compound assayed by the mouse hotplate method was determined as log(1/C); Inactive; assay type: functional, organism-based
Mus musculus [4] = species: Mus musculus; test: Analgesic activity of compound assayed by the mouse hotplate method was determined as log(1/C); Activity observed in 4-5 out of 10 mice tested; assay type: functional; method in brief: as §1
Mus musculus [5] = species: Mus musculus; test: Relative Analgesic activity of compound to the N-methyl homologue assayed by the mouse hotplate method; assay type: functional
Mus musculus [6] = species: Mus musculus; test: Analgesic activity of compound assayed by the mouse hotplate method was determined as ED50.; assay type: functional; method in brief: as §1
Mus musculus [7] = species: Mus musculus; test: Analgesic activity of compound assayed by the mouse hotplate method was determined; assay type: functional; method in brief: as §1

Row | Structure (SMILES) | Log 1/C (Mus musculus [1]) | other results
1 | CN1CCC(OC(=O)c2ccccc2Cc2ccccc2)CC1 | 1.28 | –
2 | Cc1cccc(C)c1C(=O)OC1CCN(C)CC1 | 1.27 | –
3 | COc1cc(OC)cc(C(=O)OC2CCN(C)CC2)c1 | 1.53 | –
4 | CN1CCC(OC(=O)c2cccc(F)c2)CC1 | 1.26 | –
5 | CN1CCC(OC(=O)c2ccccc2F)CC1 | 1.41 | –
6 | Cc1ccc(C(=O)OC2CCN(C)CC2)cc1F | 1.32 | –
7 | Oc1ccc2c3c1O[C@H]1[C@@H](O)C=CC4(CC2)CN(CCCCc2ccccc2)CCC314 (some centres undefined) | – | Relative activity (Mus musculus [2]): 0.3
8 | CN1CCC(OC(=O)c2ccc(Cl)c(Cl)c2)CC1 | 1.08 | –
9 | CN1CCC(OC(=O)c2ccc(I)cc2)CC1 | – | Log 1/C (Mus musculus [3]): inactive
10 | CN1CCC(OC(=O)c2ccccc2Cl)CC1 | 1.25 | –
11 | CCc1ccccc1C(=O)OC1CCN(C)CC1 | – | Log 1/C (Mus musculus [4]): 1.15
12 | CN1CCC(OC(=O)c2cccc(O)c2)CC1 | 1.21 | –
13 | Cc1cc(C)c(C(=O)OC2CCN(C)CC2)cc1C | 1.17 | –
14 | CN1CCC(OC(=O)c2ccccc2C(F)(F)F)CC1 | 1.49 | –
15 | CN1CCC(OC(=O)c2ccccc2C#N)CC1 | – | Log 1/C (Mus musculus [3]): inactive
16 | Cc1ccc(C)c(C(=O)OC2CCN(C)CC2)c1 | 1.36 | –
17 | CN1CCC(OC(=O)c2ccc(Cl)cc2)CC1 | 1.11 | –
18 | COc1cc(OC)c(C(=O)OC2CCN(C)CC2)c(OC)c1 | 1.47 | –
19 | CN1CCC(OC(=O)c2ccc(-c3ccccc3)cc2)CC1 | 0.85 | –
20 | CN1CCC(OC(=O)c2ccc(C(C)(C)C)cc2)CC1 | 1.13 | –
21 | COc1ccccc1C(=O)OC1CCN(C)CC1 | 1.43 | –
22 | Oc1ccc2c3c1O[C@H]1[C@@H](O)C=CC4(CC2)CN(Cc2ccccc2)CCC314 (some centres undefined) | – | Relative activity (Mus musculus [5]): <0.1

Row | Structure (SMILES) | Log 1/C (Mus musculus [1]) | other results
23 | CCN1CCC(OC(=O)c2c(C)[nH]c(C)c2C)CC1 | – | Relative activity (Mus musculus [5]): 0.5; ED50 (Mus musculus [6]): 10.4 mg/kg
24 | CCOc1ccccc1C(=O)OC1CCN(C)CC1 | – | Log 1/C (Mus musculus [4]): 1.18
25 | CCOC(=O)C1(c2ccccc2)CCN(C/C=C/c2ccccc2)CC1 | – | Relative activity (Mus musculus [2]): 40
26 | CN1CCC(OC(=O)c2ccc(C#N)cc2)CC1 | 1.65 | –
27 | CN1CCC(OC(=O)c2ccccc2-c2ccccc2)CC1 | – | Log 1/C (Mus musculus [4]): 1.52
28 | CN1CCC(OC(=O)c2ccc([N+](=O)[O-])cc2)CC1 | 1.14 | –
29 | Cc1cc(C)c(C(=O)OC2CCN(C)CC2)c(C)c1 | 1.55 | –
30 | CCOC(=O)C1(c2ccccc2)CCN(CC)CC1 | – | Relative activity (Mus musculus [2]): 0.5
31 | Cc1[nH]c(C)c(C(=O)OC2CCN(C)CC2)c1C | – | Relative activity (Mus musculus [5]): 1; Log 1/C (Mus musculus [7]): 1.87; ED50 (Mus musculus [6]): 4.9 mg/kg
32 | CN1CCC(OC(=O)c2ccccc2Br)CC1 | 1.21 | –
33 | Cc1cccc(C(=O)OC2CCN(C)CC2)c1 | – | Log 1/C (Mus musculus [3]): inactive
34 | Oc1ccc2c3c1O[C@H]1[C@@H](O)C=CC4(CC2)CN(CCc2ccccc2)CCC314 (some centres undefined) | – | Relative activity (Mus musculus [5]): 6
35 | CN1CCC(OC(=O)c2ccccc2Oc2ccccc2)CC1 | – | Log 1/C (Mus musculus [4]): 1.24
36 | CCN1CCC23c4c5ccc(O)c4O[C@H]2[C@@H](O)C=CC3(CC5)C1 (some centres undefined) | – | Relative activity (Mus musculus [5]): <0.1
37 | CCCCOc1ccc(C(=O)OC2CCN(C)CC2)cc1 | 1.58 | –
38 | Cc1ccc(C(=O)OC2CCN(C)CC2)cc1 | 1.17 | –
39 | Cc1cc(C)cc(C(=O)OC2CCN(C)CC2)c1 | 1.07 | –
40 | Cc1[nH]c(C)c(C(=O)OC2CCN(CCc3ccccc3)CC2)c1C | – | Relative activity (Mus musculus [5]): 0.3; ED50 (Mus musculus [6]): 20 mg/kg
41 | CCOc1ccc(C(=O)OC2CCN(C)CC2)cc1 | 1.72 | –
42 | Cc1ccccc1C(=O)OC1CCN(C)CC1 | 1.48 | –
43 | CN1CCC(OC(=O)c2ccccc2)CC1 | 1.43 | –
44 | COc1cccc(OC)c1C(=O)OC1CCN(C)CC1 | 0.63 | –

Row | Structure (SMILES) | Log 1/C (Mus musculus [1]) | other results
45 | CN1CCC(OC(=O)c2ccccc2CCc2ccccc2)CC1 | – | Log 1/C (Mus musculus [4]): 0.86
46 | COc1cc(C(=O)OC2CCN(C)CC2)cc(OC)c1OC | 1.35 | –
47 | COc1ccc(C(=O)OC2CCN(C)CC2)cc1OC | 1.91 | –
48 | Cc1ccc(C(=O)OC2CCN(C)CC2)cc1C | – | Log 1/C (Mus musculus [4]): 1.15
49 | CCOC(=O)C1(c2ccccc2)CCN(Cc2ccccc2)CC1 | – | Relative activity (Mus musculus [2]): <0.5
50 | CN1CCC(OC(=O)c2cccc(C#N)c2)CC1 | 1.39 | –
51 | CCOC(=O)C1(c2ccccc2)CCN(C)CC1 [MEPERIDINE] | – | Relative activity (Mus musculus [5]): 1
52 | CN1CCC(OC(=O)c2ccc(F)cc2)CC1 | 1.38 | –
53 | COc1cccc(C(=O)OC2CCN(C)CC2)c1 | 1.67 | –
54 | COc1cc(C(=O)OC2CCN(C)CC2)ccc1C | 1.4 | –
55 | COc1ccc(C(=O)OC2CCN(C)CC2)cc1 | 1.43 | –
56 | CN1CCC23c4c5ccc(O)c4O[C@H]2[C@@H](O)C=CC3(CC5)C1 (some centres undefined) | – | Relative activity (Mus musculus [5]): 1
57 | CN1CCC(OC(=O)c2cc(I)cc(I)c2I)CC1 | – | Log 1/C (Mus musculus [3]): inactive
58 | CCOC(=O)C1(c2ccccc2)CCN(CCCCc2ccccc2)CC1 | – | Relative activity (Mus musculus [2]): 2.8
59 | CN1CCC(OC(=O)c2ccccc2[N+](=O)[O-])CC1 | 1.48 | –
60 | CCOC(=O)C1(c2ccccc2)CCN(CCc2ccccc2)CC1 [PHENERIDINE] | – | Relative activity (Mus musculus [2]): 2.6
61 | COc1cccc(C(=O)OC2CCN(C)CC2)c1OC | 1.55 | –
62 | Oc1ccc2c3c1O[C@H]1[C@@H](O)C=CC4(CC2)CN(C/C=C/c2ccccc2)CCC314 (some centres undefined) | – | Relative activity (Mus musculus [2]): <0.1
63 | CN1CCC(OC(=O)c2ccc3c(c2)OCO3)CC1 | 1.61 | –
64 | Cc1[nH]c(C)c(C(=O)OC2CCN(Cc3ccccc3)CC2)c1C | – | Relative activity (Mus musculus [5]): 0.8; ED50 (Mus musculus [6]): 6.3 mg/kg
